{"source": "ChEMBL document CHEMBL4257478", "about": "“Design, synthesis and evaluation of (R)-3-(7-(methyl(7H-pyrrolo[2,3-d]pyrimidin-4-yl)amino)-5-azaspiro[2.4]heptan-5-yl)-3-oxopropanenitrile as a JAK1-selective inhibitor” (Medchemcomm, 2018)", "key": {"Mus musculus [1]": {"test_system": "Mus musculus", "experiment": "Antiarthritic activity in collagen-induced DBA1/J mouse arthritis model assessed as decrease in infiltration of inflammatory cells in right hind ankle joints administered as po qd measured on day 19 by hematoxylin-eosin staining-based assay", "format": "functional, organism-based", "method_in_brief": "(§1)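 Male DBA1/J mice, 6 weeks old, immunized s.c. at the tail base with type II collagen (2 mg/mL) in complete Freund's adjuvant (1:1, 0.1 mL), then boosted at day 21 with collagen in incomplete Freund's adjuvant. Clinical scores taken twice weekly for 18 days; serum IL-6 and TNF-α measured after autopsy; right hind ankle assessed by histopathology and by micro-CT for bone surface/volume.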"}, "[2]": {"biological_target": "T1, Tyrosine-protein kinase JAK1 (Homo sapiens, UniProt P23458)", "T1 sequence (P23458 whole entry)": "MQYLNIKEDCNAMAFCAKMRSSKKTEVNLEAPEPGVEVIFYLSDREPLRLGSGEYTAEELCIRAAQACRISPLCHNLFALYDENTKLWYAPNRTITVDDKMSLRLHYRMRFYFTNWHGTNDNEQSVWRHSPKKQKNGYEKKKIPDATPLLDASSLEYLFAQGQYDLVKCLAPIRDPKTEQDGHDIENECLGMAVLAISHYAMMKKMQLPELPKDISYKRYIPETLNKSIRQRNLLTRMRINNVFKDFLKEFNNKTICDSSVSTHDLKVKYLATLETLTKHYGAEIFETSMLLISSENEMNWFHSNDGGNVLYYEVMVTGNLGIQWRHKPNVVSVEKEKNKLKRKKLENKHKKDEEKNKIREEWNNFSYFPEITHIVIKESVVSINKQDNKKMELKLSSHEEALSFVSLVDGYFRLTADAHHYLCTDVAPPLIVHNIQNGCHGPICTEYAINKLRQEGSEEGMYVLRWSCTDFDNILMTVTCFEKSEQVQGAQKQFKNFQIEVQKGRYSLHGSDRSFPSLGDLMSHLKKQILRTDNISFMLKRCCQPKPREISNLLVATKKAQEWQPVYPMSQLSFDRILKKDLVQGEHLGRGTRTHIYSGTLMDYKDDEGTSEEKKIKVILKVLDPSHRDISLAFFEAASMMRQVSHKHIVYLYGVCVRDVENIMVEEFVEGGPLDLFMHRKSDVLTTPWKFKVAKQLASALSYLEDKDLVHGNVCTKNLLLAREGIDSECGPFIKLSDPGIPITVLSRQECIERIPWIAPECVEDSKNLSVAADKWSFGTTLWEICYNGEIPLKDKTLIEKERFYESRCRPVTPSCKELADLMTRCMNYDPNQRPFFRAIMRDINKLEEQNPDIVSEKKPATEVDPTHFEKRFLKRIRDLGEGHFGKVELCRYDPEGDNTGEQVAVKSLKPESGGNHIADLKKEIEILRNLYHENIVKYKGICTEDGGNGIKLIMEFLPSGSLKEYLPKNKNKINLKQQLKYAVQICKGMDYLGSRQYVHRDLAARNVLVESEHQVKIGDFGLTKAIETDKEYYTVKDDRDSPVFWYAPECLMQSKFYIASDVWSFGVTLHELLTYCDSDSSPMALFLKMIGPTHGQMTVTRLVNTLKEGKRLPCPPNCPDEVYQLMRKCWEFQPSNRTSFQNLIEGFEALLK", "conditions": "10 uM"}, "Mus musculus [3]": {"test_system": "Mus musculus", "experiment": "Antiarthritic activity in collagen-induced DBA1/J mouse arthritis model assessed as decrease in ratio of bone surface to bone volume of right hind ankle joint administered as po qd measured on day 19 by micro-CT analysis", "format": "functional, organism-based", "method_in_brief": "as §1"}, "[4]": {"biological_target": "T2, Tyrosine-protein kinase JAK3 (Homo sapiens) (UniProt P52333)", "T2 sequence (whole entry)": "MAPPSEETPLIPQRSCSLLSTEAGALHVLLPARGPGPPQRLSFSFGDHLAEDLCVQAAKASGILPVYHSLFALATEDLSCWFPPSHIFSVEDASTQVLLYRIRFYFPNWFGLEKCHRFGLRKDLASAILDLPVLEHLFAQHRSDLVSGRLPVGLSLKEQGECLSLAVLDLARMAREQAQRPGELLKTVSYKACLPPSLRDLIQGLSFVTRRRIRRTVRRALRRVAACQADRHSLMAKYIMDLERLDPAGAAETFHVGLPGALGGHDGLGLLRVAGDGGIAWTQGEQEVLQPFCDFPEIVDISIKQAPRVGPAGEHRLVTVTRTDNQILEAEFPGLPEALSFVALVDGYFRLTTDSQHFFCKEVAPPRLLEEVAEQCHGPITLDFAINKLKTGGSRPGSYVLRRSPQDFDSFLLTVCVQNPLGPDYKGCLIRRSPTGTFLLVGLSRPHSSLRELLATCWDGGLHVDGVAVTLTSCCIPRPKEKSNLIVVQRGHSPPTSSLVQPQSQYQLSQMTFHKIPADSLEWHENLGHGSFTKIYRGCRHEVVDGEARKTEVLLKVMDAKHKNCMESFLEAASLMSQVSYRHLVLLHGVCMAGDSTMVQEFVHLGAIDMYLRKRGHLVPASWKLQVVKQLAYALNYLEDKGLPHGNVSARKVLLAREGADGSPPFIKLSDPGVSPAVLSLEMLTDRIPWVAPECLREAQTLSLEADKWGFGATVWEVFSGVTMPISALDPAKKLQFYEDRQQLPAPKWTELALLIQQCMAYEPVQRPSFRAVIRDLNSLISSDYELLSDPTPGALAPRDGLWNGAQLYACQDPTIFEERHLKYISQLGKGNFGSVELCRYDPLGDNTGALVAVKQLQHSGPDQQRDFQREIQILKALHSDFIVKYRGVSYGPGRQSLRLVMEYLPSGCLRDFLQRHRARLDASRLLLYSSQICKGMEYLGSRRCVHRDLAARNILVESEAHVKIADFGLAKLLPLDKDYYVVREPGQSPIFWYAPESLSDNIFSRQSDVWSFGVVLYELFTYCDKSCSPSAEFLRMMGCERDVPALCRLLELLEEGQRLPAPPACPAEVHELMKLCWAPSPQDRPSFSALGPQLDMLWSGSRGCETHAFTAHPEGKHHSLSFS", "conditions": "10 uM"}, "Mus musculus [5]": {"test_system": "Mus musculus", "experiment": "Antiarthritic activity in collagen-induced DBA1/J mouse arthritis model assessed as decrease in serum IL-6 levels administered as po qd measured on day 19 by ELISA", "format": "functional, organism-based", "method_in_brief": "as §1"}, "Mus musculus [6]": {"test_system": "Mus musculus", "experiment": "Antiarthritic activity in collagen-induced DBA1/J mouse arthritis model assessed as decrease in paw volume administered as po qd measured on day 1 and 15 by plethysmometer"}, "Mus musculus [7]": {"test_system": "Mus musculus", "experiment": "Antiarthritic activity in collagen-induced DBA1/J mouse arthritis model assessed as decrease in clinical arthritis score administered as po qd measured twice weekly for 18 days", "format": "functional, organism-based", "method_in_brief": "as §1"}, "[8]": {"biological_target": "Non-receptor tyrosine-protein kinase TYK2 (Homo sapiens) (UniProt P29597)", "sequence (P29597 whole entry)": "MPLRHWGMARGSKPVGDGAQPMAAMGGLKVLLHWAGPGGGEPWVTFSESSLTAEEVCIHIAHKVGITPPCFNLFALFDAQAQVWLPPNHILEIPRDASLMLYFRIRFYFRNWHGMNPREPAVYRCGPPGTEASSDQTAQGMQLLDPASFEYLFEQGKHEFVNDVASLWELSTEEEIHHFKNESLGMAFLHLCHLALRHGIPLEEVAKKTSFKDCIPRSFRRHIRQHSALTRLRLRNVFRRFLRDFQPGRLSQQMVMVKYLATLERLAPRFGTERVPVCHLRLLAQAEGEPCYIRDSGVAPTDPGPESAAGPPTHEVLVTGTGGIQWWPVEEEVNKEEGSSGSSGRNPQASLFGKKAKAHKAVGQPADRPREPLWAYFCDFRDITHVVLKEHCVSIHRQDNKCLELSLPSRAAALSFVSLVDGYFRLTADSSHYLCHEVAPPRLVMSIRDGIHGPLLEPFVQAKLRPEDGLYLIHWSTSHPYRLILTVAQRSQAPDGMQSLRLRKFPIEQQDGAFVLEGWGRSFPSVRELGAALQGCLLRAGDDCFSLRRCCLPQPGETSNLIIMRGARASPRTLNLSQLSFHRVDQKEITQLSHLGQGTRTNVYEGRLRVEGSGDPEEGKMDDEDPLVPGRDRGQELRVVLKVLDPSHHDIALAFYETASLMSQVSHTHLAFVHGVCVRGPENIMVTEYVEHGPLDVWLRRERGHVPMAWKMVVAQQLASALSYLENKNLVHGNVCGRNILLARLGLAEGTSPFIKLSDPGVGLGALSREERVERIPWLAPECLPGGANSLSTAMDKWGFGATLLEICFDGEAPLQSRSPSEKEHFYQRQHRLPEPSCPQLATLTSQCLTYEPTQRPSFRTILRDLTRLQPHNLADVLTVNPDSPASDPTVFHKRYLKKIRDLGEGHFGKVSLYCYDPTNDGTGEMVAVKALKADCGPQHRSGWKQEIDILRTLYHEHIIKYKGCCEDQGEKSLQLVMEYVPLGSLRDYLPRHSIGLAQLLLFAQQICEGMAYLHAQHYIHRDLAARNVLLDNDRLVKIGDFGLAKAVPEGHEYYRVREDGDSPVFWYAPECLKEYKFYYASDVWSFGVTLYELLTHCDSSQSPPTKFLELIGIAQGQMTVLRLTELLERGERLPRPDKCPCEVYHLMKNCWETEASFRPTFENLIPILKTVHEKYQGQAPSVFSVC", "conditions": "10 uM"}, "Rattus norvegicus [9]": {"test_system": "Rattus norvegicus", "experiment": "Antiarthritic activity in adjuvant-induced SPF LEW/SsNSlc rat arthritis model assessed as decrease in clinical arthritis score at 5 to 20 mg/kg, po qd measured on day 14", "format": "functional, organism-based", "method_in_brief": "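Lewis rats were 10 weeks old after 2 weeks acclimation. Immunized s.c. at the tail base with 0.1 mL complete Freund's adjuvant containing 10 mg/mL heat-killed mycobacterium. From day 12 post-immunization (day 1), n=10 per group, oral dosing once daily for 14 days, vehicle corn oil. Clinical score and hind paw measured twice weekly.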"}, "Mus musculus [10]": {"test_system": "Mus musculus", "experiment": "Antiarthritic activity in collagen-induced DBA1/J mouse arthritis model assessed as decrease in right hind ankle joint thickness administered as po qd measured on day 19 by hematoxylin-eosin staining-based assay", "format": "functional, organism-based", "method_in_brief": "as §1"}, "Mus musculus [11]": {"test_system": "Mus musculus", "experiment": "Antiarthritic activity in collagen-induced DBA1/J mouse arthritis model assessed as decrease in articular surface cartilage thickness in right hind ankle joints administered as po qd measured on day 19 by hematoxylin-eosin staining-based assay", "format": "functional, organism-based", "method_in_brief": "as §1"}, "Homo sapiens": {"organism": "Homo sapiens", "experiment": "Selectivity index, ratio of IC50 for human JAK2 to IC50 for human JAK1", "method_in_brief": "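Kinase activity assays run as a commercial service at Km ATP; IC50 values fitted from concentration-response data; ratio of JAK2 to JAK1 IC50.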"}, "[12]": {"biological_target": "T1, Tyrosine-protein kinase JAK1", "experiment": "Inhibition of human JAK1 at 1 uM using GEEPLYWSFPAKKK as substrate after 40 mins in presence of [gamma-33P-ATP] by scintillation counting method relative to control"}, "[13]": {"biological_target": "Tyrosine-protein kinase JAK2 (Homo sapiens, UniProt O60674)", "sequence (O60674 whole entry)": "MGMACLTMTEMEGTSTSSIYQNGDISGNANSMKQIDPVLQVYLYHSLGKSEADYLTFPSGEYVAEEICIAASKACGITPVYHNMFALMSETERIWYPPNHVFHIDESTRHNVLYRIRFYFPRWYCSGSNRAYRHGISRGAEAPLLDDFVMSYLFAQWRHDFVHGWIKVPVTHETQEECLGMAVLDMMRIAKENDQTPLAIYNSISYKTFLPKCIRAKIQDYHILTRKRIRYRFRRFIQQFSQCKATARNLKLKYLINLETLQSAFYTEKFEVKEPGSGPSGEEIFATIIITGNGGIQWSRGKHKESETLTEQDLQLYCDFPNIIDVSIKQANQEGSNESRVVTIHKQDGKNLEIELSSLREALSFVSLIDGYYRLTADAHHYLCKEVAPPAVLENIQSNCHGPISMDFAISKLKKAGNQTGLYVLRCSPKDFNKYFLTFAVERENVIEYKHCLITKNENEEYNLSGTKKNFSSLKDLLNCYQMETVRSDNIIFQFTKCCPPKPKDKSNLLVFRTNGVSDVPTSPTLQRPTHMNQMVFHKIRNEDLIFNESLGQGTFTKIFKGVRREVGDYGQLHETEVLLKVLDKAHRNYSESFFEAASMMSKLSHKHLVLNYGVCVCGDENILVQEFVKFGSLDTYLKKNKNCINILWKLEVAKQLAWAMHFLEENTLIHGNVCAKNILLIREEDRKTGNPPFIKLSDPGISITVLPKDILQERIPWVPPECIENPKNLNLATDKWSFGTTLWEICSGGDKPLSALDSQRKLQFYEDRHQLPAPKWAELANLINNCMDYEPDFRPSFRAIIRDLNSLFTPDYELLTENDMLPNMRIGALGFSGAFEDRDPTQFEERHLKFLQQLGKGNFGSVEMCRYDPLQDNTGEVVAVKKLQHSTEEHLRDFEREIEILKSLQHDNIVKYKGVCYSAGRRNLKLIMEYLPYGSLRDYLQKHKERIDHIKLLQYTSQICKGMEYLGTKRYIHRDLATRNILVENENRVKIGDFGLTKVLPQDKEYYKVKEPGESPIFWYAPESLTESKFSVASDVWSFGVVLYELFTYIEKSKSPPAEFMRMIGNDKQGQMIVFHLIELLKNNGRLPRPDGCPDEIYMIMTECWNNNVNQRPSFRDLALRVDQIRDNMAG", "experiment": "Inhibition of human JAK2 at 1 uM using KTFCGTPEYLAPEVRREPRILSEEEQEMFRDFDYIADWC as substrate after 40 mins in presence of [gamma-33P-ATP] by scintillation counting method relative to control"}, "Rattus norvegicus [14]": {"test_system": "Rattus norvegicus", "experiment": "AUC (0 to t) in Sprague-Dawley rat at 5 mg/kg, iv after 0.08 to 24 hrs by LC-MS/MS method", "format": "ADME, organism-based", "design": "time upper 24 hr, time lower 0.08 hr, dose 5 mg/kg, route intravenous", "conditions": "in vivo", "method_in_brief": "(§2)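 Male Sprague Dawley rats, 7-8 weeks old, n=4 per group. IV dose 5 mg/kg free base in 10% ethanol/90% PEG400; oral dose 10 mg/kg as corn oil suspension after 16 h fast. Blood taken 0.08-24 h (IV) or 0.25-24 h (PO). Plasma diluted in acetonitrile with internal standard, analysed by LC-MS/MS, parameters by non-compartmental analysis.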"}, "Rattus norvegicus [15]": {"test_system": "Rattus norvegicus", "experiment": "AUC (0 to infinity) in Sprague-Dawley rat at 5 mg/kg, iv after 0.08 to 24 hrs by LC-MS/MS method", "format": "ADME, organism-based", "design": "dose 5 mg/kg, time infinity, route intravenous", "conditions": "in vivo", "method_in_brief": "as §2"}, "Rattus norvegicus [16]": {"test_system": "Rattus norvegicus", "experiment": "AUC (0 to t) in Sprague-Dawley rat at 10 mg/kg, po after 0.25 to 24 hrs by LC-MS/MS method", "format": "ADME, organism-based", "design": "time lower 0.25 hr, dose 10 mg/kg, time upper 24 hr, route oral", "conditions": "in vivo", "method_in_brief": "as §2"}, "[17]": {"experiment": "Cmax in Sprague-Dawley rat at 10 mg/kg, po after 0.25 to 24 hrs by LC-MS/MS method", "format": "ADME, organism-based", "design": "dose 10 mg/kg, route oral", "conditions": "in vivo", "method_in_brief": "as §2"}, "[18]": {"experiment": "Tmax in Sprague-Dawley rat at 10 mg/kg, po after 0.25 to 24 hrs by LC-MS/MS method", "format": "ADME, organism-based", "conditions": "in vivo", "method_in_brief": "(§3)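 Male Sprague Dawley rats, 7–8 weeks old, n=4, fasted 16 h. Free base given at 10 mg/kg po as a corn oil suspension (5 mL/kg); a 5 mg/kg iv arm used 10% ethanol/90% PEG400. Plasma sampled 0.25–24 h, acetonitrile-precipitated with internal standard, and measured by LC-MS/MS. Parameters derived by non-compartmental analysis.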"}, "[19]": {"experiment": "MRT in Sprague-Dawley rat at 5 mg/kg, iv after 0.08 to 24 hrs by LC-MS/MS method", "format": "ADME, organism-based", "conditions": "in vivo", "method_in_brief": "as §2"}, "[20]": {"experiment": "MRT in Sprague-Dawley rat at 10 mg/kg, po after 0.25 to 24 hrs by LC-MS/MS method", "format": "ADME, organism-based", "conditions": "in vivo", "method_in_brief": "as §2"}, "[21]": {"experiment": "Half life in Sprague-Dawley rat at 10 mg/kg, po after 0.25 to 24 hrs by LC-MS/MS method", "format": "ADME, organism-based", "conditions": "in vivo", "method_in_brief": "as §2"}, "Rattus norvegicus [22]": {"test_system": "Rattus norvegicus", "experiment": "AUC (0 to infinity) in Sprague-Dawley rat at 10 mg/kg, po after 0.25 to 24 hrs by LC-MS/MS method", "format": "ADME, organism-based", "design": "dose 10 mg/kg, route oral, time infinity", "conditions": "in vivo", "method_in_brief": "as §2"}, "[23]": {"experiment": "Half life in Sprague-Dawley rat at 5 mg/kg, iv after 0.08 to 24 hrs by LC-MS/MS method", "format": "ADME, organism-based", "conditions": "in vivo", "method_in_brief": "as §2"}, "[24]": {"experiment": "Oral bioavailability in Sprague-Dawley rat at 10 mg/kg after 0.25 to 24 hrs by LC-MS/MS method", "format": "ADME, organism-based", "conditions": "in vivo", "method_in_brief": "as §3"}}, "note": "The source made the active and inactive calls. No cut-off for these calls is given here.", "data": [{"compound": "CN(c1ncnc2[nH]ccc12)[C@H]1CN(C(=O)CC#N)CC12CC2", "values": [{"measurement": "Activity", "setting": "Mus musculus [1]", "result": "Dose-dependent effect"}, {"measurement": "inhibition", "setting": "[2]", "result": 90, "unit": "%"}, {"measurement": "Activity", "setting": "Mus musculus [3]", "result": "Dose-dependent effect"}, {"measurement": "inhibition", "setting": "[4]", "result": 90, "unit": "%"}, {"measurement": "Activity", "setting": "Mus musculus [5]", "result": "Dose-dependent effect"}, {"measurement": "Activity", "setting": "Mus musculus [6]", "result": "Dose-dependent effect"}, {"measurement": "Activity", "setting": "Mus musculus [7]", "result": "Dose-dependent effect"}, {"measurement": "inhibition", "setting": "[8]", "result": 90, "unit": "%"}, {"measurement": "Activity", "setting": "Rattus norvegicus [9]", "result": "Active"}, {"measurement": "Activity", "setting": "Mus musculus [10]", "result": "Dose-dependent effect"}, {"measurement": "Activity", "setting": "Mus musculus [11]", "result": "Dose-dependent effect"}, {"measurement": "Ratio IC50", "setting": "Homo sapiens", "result": 48}]}, {"compound": "N#CCC(=O)NC1CN(c2ncnc3[nH]ccc23)CC12CC2", "note": "(stereo not given)", "values": [{"measurement": "inhibition", "setting": "[12]", "result": 6, "unit": "%"}, {"measurement": "inhibition at 1 µM", "setting": "[13]", "result": 10, "unit": "%"}]}, {"compound": "CN(c1ncnc2[nH]ccc12)[C@H]1CN(C(=O)CC#N)CC12CC2.O=C(O)CC(O)(CC(=O)O)C(=O)O", "values": [{"measurement": "AUCt", "setting": "Rattus norvegicus [14]", "result": 2000, "unit": "ng·h/mL"}, {"measurement": "AUC", "setting": "Rattus norvegicus [15]", "result": 2000, "unit": "ng·h/mL"}, {"measurement": "AUCt", "setting": "Rattus norvegicus [16]", "result": 2400, "unit": "ng·h/mL"}, {"measurement": "Cmax", "setting": "[17]", "result": 1200, "unit": "ng/mL"}, {"measurement": "Tmax", "setting": "[18]", "result": 0.5, "unit": "h"}, {"measurement": "MRT", "setting": "[19]", "result": 1.2, "unit": "h"}, {"measurement": "MRT", "setting": "[20]", "result": 2.3, "unit": "h"}, {"measurement": "half-life", "setting": "[21]", "result": 3.6, "unit": "h"}, {"measurement": "AUC", "setting": "Rattus norvegicus [22]", "result": 2400, "unit": "ng·h/mL"}, {"measurement": "half-life", "setting": "[23]", "result": 4.3, "unit": "h"}, {"measurement": "bioavailability", "setting": "[24]", "result": 58, "unit": "%"}]}]}
